# Assay results taken from ChEMBL document CHEMBL1154143, “Cytotoxic and anti-inflammatory cembranoids from the soft coral Lobophytum crassum” (J Nat Prod, 2008).
# How the values were obtained:
# HepG2 = assay: Cytotoxicity against human HepG2 cells by MTT assay; assay type: functional, cell-based
# Summary of the method: (§1)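 Human cancer cell lines obtained from ATCC. Cytotoxicity read by MTT colorimetric method.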
# [1] = Cytotoxicity against human Hep3B cells by MTT assay; assay type: functional, cell-based, Hep 3B2; summary of the method: as §1
# MDA-MB-231 = assay: Cytotoxicity against human MDA-MB-231 cells by MTT assay; assay type: functional, cell-based; summary of the method: as §1
# MCF7 = assay: Cytotoxicity against human MCF7 cells by MTT assay; assay type: functional, cell-based; summary of the method: as §1
# A549 = assay: Cytotoxicity against human A549 cells by MTT assay; assay type: functional, cell-based; summary of the method: as §1
# Ca9-22 = assay: Cytotoxicity against human Ca9-22 cells by MTT assay; assay type: functional, cell-based; summary of the method: as §1
# RAW264.7 [2] = assay: Antiinflammatory activity in mouse RAW264.7 cells assessed as reduction in LPS-induced iNOS protein level at 10 uM treated 5 mins before LPS challenge by Western blot analysis relative to control; assay type: functional; design: scale not given: the % may be the effect or the level left
# Summary of the method: (§2)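 Murine RAW 264.7 macrophages kept in DMEM with 10% heat-inactivated FBS at 37 °C, 5% CO2. Compound added 5 min before LPS (0.01 µg/mL), then 16 h incubation. Lysates of equal protein run on SDS-PAGE and blotted. iNOS and COX-2 probed, β-actin used as loading control, ECL detection. Band IOD expressed relative to the LPS-only control. One-way ANOVA with Student-Newman-Keuls test.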
# RAW264.7 [3] = assay: Antiinflammatory activity in mouse RAW264.7 cells assessed as reduction in LPS-induced COX2 protein level at 10 uM treated 5 mins before LPS challenge by Western blot analysis relative to control; assay type: functional; design: scale not given: the % may be the effect or the level left; summary of the method: as §2
Compound,IC50 (HepG2) [µg/mL],IC50 [1] [µg/mL],IC50 (MDA-MB-231) [µg/mL],IC50 (MCF7) [µg/mL],IC50 (A549) [µg/mL],IC50 (Ca9-22) [µg/mL],Activity (RAW264.7 [2]) [%],Activity (RAW264.7 [3]) [%]
C/C1=C\[C@@H]2OC(=O)[C@@H](CN(C)C)[C@@H]2CCC(C)/C=C/C/C(C(=O)O)=C/CC1 (stereo not given in full),> 5,> 5,> 5,> 5,> 5,> 5,,
C=C(CO)[C@@H]1CC/C(C)=C/CC/C(C)=C/CC/C(C)=C/[C@@H]1O,> 5,> 5,> 5,> 5,> 5,> 5,,
O=C(/C=C/c1ccc(O)c(O)c1)OCCc1ccccc1 [CAFFEIC ACID PHENETHYL ESTER],,,,,,,2.5,67.2
C=C1C(=O)O[C@H]2C/C(C)=C/[C@@H](O)C/C(C)=C/CC/C(C)=C/C[C@H]12 [CRASSUMOLIDE A],> 5,> 5,> 5,> 5,> 5,3.2,26.8,50.2
C=C1C(=O)O[C@H]2/C=C(\C)CC/C=C(\CO)CC/C=C(\C)CC[C@@H]12 [CRASSUMOLIDE B],> 5,> 5,> 5,> 5,> 5,> 5,,
C=C1C(=O)O[C@H]2/C=C(\C)CC/C=C(\C(=O)OC)CC/C=C(\C)CC[C@@H]12 [CRASSUMOLIDE C],> 5,> 5,> 5,> 5,> 5,1.7,2.3,34.5
C=C1C(=O)O[C@H]2/C=C(\C)CC/C=C(\C)C/C=C/[C@](C)(O)CC[C@@H]12 [CRASSUMOLIDE D],> 5,> 5,> 5,> 5,> 5,> 5,,
C=C(CO)[C@@H]1CC[C@@](C)(OO)/C=C/C/C(C)=C/CC/C(C)=C/[C@@H]1O [CRASSUMOLIDE E],> 5,> 5,> 5,> 5,> 5,> 5,,
C=C1C(=O)O[C@H]2/C=C(\C)C/C=C/[C@@](C)(O)CC/C=C(\C)CC[C@@H]12 [CRASSUMOLIDE F],> 5,> 5,> 5,> 5,> 5,> 5,,
C=C1C(=O)O[C@H]2/C=C(\C)CC[C@H](OC(C)=O)[C@@]3(C)CC[C@H](OO3)/C(C)=C\C[C@@H]12 [DENTICULATOLIDE],2.4,2.5,2,2,2.3,1.2,10.2,34.3
COc1cccc2c1C(=O)c1c(O)c3c(c(O)c1C2=O)C[C@@](O)(C(=O)CO)C[C@@H]3O[C@H]1C[C@H](N)[C@H](O)[C@H](C)O1 [DOXORUBICIN],0.2,0.2,0.2,0.2,,0.1,,
C=C1C(=O)O[C@H]2/C=C(\C)CC/C=C(/C(=O)O)CC/C=C(\C)CC[C@@H]12 [LOBOHEDLEOLIDE],> 5,4.7,> 5,> 5,4.6,2.8,21.5,39.2
